The target in assay [1] is T1, Growth factor receptor-bound protein 2 (Homo sapiens, UniProt P62993). In words: Inhibition of Grb2-SH2 domain binding to phospho-EGF receptor intracellular C-terminal domain. In kind it is biochemical. The gist of the method:
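Phosphorylated MBP-EGFR C-terminal domain (residues 976–1210, expressed in E. coli) is immobilized on plates and incubated with GST/Grb2-SH2 in the presence of phosphopeptide or buffer. Bound SH2 is detected with rabbit anti-GST and HRP anti-rabbit antibody, using TMB substrate read at 655 nm. Inhibition is the % absorbance reduction versus no inhibitor; IC50 comes from nonlinear regression.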

Assay [2] concerns the target T1, Growth factor receptor-bound protein 2. In words: Inhibition of Grb2 SH2 domain binding to biotinylated phosphopeptide. The gist of the method:
(§1)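 Competition ELISA. Biotinylated phosphopeptide (10 ng/mL in 50 mM Tris, pH 7.5) is captured overnight at 4 °C on streptavidin-coated plates. Wells then receive GST-SH2 fusion (Grb2 3.2 ng/mL, Lck 3.2 ng/mL, p85 N-terminal 0.7 ng/mL) with varying unlabeled peptide or buffer, in TBS/0.1% Tween. Detection is rabbit anti-GST, then peroxidase anti-rabbit IgG with TMB. IC50 comes from nonlinear regression of % absorbance reduction.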

The target of assay [3] is Tyrosine-protein kinase Lck (Homo sapiens, UniProt P06239). In words: Inhibition of p56lck SH2 domain binding to biotinylated phosphopeptide. The gist of the method: as §1
The nature of assay [4]: Inhibition of p85 SH2 domain binding to biotinylated phosphopeptide. In a few lines:
as §1

pIC50: −log10 of the molar value.

T1 sequence (P62993 whole entry, the tested form may be a part): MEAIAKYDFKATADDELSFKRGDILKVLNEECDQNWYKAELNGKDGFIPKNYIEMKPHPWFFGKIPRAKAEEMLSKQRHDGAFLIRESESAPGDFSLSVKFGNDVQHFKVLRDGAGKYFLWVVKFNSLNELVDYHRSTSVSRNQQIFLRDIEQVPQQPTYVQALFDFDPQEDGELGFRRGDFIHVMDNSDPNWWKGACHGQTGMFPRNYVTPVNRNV
Chain of Tyrosine-protein kinase Lck (P06239 whole entry, the tested form may be a part): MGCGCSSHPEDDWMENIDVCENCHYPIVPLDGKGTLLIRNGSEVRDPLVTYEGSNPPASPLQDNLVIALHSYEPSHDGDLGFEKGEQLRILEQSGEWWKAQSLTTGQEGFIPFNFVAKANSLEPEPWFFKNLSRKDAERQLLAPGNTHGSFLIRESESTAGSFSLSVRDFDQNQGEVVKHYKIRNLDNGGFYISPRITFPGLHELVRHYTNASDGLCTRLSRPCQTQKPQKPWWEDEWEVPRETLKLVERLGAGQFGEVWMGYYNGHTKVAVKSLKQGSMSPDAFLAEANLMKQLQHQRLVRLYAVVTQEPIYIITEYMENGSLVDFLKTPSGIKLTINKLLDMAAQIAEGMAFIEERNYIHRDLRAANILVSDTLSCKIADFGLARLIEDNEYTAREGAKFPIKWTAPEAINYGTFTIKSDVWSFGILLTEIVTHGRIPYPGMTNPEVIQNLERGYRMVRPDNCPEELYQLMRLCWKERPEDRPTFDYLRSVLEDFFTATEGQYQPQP

The compound `CC[C@H](C)[C@H](NC(=O)[C@@H](N)Cc1ccc(OP(=O)(OC(C)=O)OC(C)=O)cc1)C(=O)N[C@@H](CC(=O)NCCCc1ccc(Cl)cc1Cl)C(=O)O` gave a pIC50 in assay [1] of 5.82.

In the case of `CC[C@H](C)[C@H](NC(=O)[C@@H](N)Cc1ccc(OP(=O)(OC(C)=O)OC(C)=O)cc1)C(=O)N[C@@H](CC(=O)NCCCc1cccc2ccccc12)C(=O)O`, the pIC50 is 6.24 in assay [2], less than 5.00 in assay [3], less than 5.00 in assay [4] and 6.48 in assay [1].

In the case of `CC[C@H](C)[C@H](NC(=O)[C@@H](N)Cc1ccc(OP(=O)(OC(C)=O)OC(C)=O)cc1)C(=O)N[C@@H](CC(=O)NCCCc1ccccc1)C(=O)O`, the pIC50 in assay [1] is 5.64. Same read-out and setting: the result for `CC[C@H](C)[C@H](NC(=O)[C@@H](N)Cc1ccc(OP(=O)(OC(C)=O)OC(C)=O)cc1)C(=O)N[C@@H](CC(=O)NCC(C)C)C(=O)O` reads 5.49. Still for that read-out and setting: as for `CC[C@H](C)[C@H](NC(=O)[C@@H](N)Cc1ccc(OP(=O)(OC(C)=O)OC(C)=O)cc1)C(=O)N[C@@H](CC(=O)NCCC(C)C)C(=O)O`, the figure is 5.51; as for `CC[C@H](C)[C@H](NC(=O)[C@@H](N)Cc1ccc(OP(=O)(OC(C)=O)OC(C)=O)cc1)C(=O)N[C@@H](CC(N)=O)C(=O)O`, 5.05. `CCCCC(CC)CNC(=O)C[C@H](NC(=O)[C@@H](NC(=O)[C@@H](N)Cc1ccc(OP(=O)(OC(C)=O)OC(C)=O)cc1)[C@@H](C)CC)C(=O)O` (stereo not given in full) showed a pIC50 in assay [1] of 5.80.

These data come from ChEMBL document CHEMBL1131080, “Structure-based design and synthesis of high affinity tripeptide ligands of the Grb2-SH2 domain” (J Med Chem, 1998).
